# Results taken from ChEMBL document CHEMBL4425191, “Design, synthesis and biological evaluation of photoaffinity probes of antiangiogenic homoisoflavonoids” (2016).
# Tests used:
# Type in all cases: functional
# [1] = Antiproliferative activity against human HREC cells after 48 hrs by alamar blue based fluorescence assay
# In short: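 Human retinal microvascular endothelial cells at passages 5–8, 2,500 per well, rested 24 h, then given test compound (0.5 nM–500 µM) for 48 h. Proliferation was read by alamarBlue 4 h after addition (ex 560, em 590 nm) and dose-response fitted against DMSO control. GI50 <100 µM was recorded only if ≥50% reduction occurred at the highest concentration.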
# HUVEC = assay: Antiproliferative activity against human HUVEC cells after 48 hrs by alamar blue based fluorescence assay
# In short: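 HUVECs, passages 5–8, cultured in EGM-2 (EBM plus growth-factor bullet kit, 2% FBS). 2,500 cells were seeded 24 h, then incubated 48 h with compound at 0.5 nM–500 µM. alamarBlue was added and fluorescence read 4 h later at 560/590 nm; curves were fitted versus DMSO. GI50 <100 µM was listed only for ≥50% reduction at the top dose.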
# [2] = Antiproliferative activity against human 92-1 cells after 48 hrs by alamar blue based fluorescence assay
# Y79 = assay: Antiproliferative activity against human Y79 cells after 48 hrs by alamar blue based fluorescence assay; details: Y79, 48 h
# ARPE-19 = assay: Antiproliferative activity against human ARPE19 cells after 48 hrs by alamar blue based fluorescence assay; details: ARPE-19, 48 h
# In short: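 ARPE19 cells grown in Ham's F-10 with 10% FBS and 1% pen-strep; 2,500 cells/well settled 24 h, then 48 h compound treatment over 0.5 nM–500 µM. alamarBlue fluorescence (560/590 nm) was read after 4 h; curves were fitted relative to DMSO. GI50 <100 µM was reported only where the highest concentration cut cell number by ≥50%.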
SMILES,GI50 [1],GI50 (HUVEC),GI50 [2],GI50 (Y79),GI50 (ARPE-19)
COc1ccc(CC2COc3cc(OC)c(OC)c(OC)c3C2=O)cc1OCC(=O)NCCCOc1ccc(C(=O)c2ccc(OCc3cn(CCOCCOCCOCCNC(=O)CCCC[C@@H]4SC[C@@H]5NC(=O)N[C@@H]54)nn3)cc2)cc1 (stereo not given in full),0.072 µM,> 100 µM,> 100 µM,> 100 µM,> 100 µM
COc1ccc(CC2COc3cc(OC)c(OC)c(OC)c3C2=O)cc1NC(=O)[C@H](Cc1ccc(OCCCC(=O)O)cc1)NC(=O)OC(C)(C)C (stereo not given in full),0.0079 µM,22 µM,> 100 µM,> 100 µM,> 100 µM
COc1ccc(CC2COc3cc(OC)c(OC)c(OC)c3C2=O)cc1NC(=O)[C@H](Cc1ccc(OCCCC(=O)NCCCOc2ccc(C(=O)c3ccc(OCc4cn(CCOCCOCCOCCNC(=O)CCCC[C@@H]5SC[C@@H]6NC(=O)N[C@@H]65)nn4)cc3)cc2)cc1)NC(=O)OC(C)(C)C (stereo not given in full),42 µM,> 100 µM,> 100 µM,> 100 µM,> 100 µM
COc1ccc(CC2COc3cc(OCCCC(=O)NCCCOc4ccc(C(=O)c5ccc(OCc6cn(CCOCCOCCOCCNC(=O)CCCC[C@@H]7SC[C@@H]8NC(=O)N[C@@H]87)nn6)cc5)cc4)c(OC)c(OC)c3C2=O)cc1OC(=O)[C@H](Cc1ccccc1)NC(=O)OC(C)(C)C (stereo not given in full),44 µM,> 100 µM,> 100 µM,> 100 µM,> 100 µM
COc1ccc(CC2COc3cc(OC)c(OC)c(OC)c3C2=O)cc1OC(=O)[C@H](Cc1ccc(OCC(=O)O)cc1)NC(=O)OC(C)(C)C (stereo not given in full),0.047 µM,0.012 µM,> 100 µM,> 100 µM,> 100 µM
COc1ccc(CC2COc3cc(OC)c(OC)c(OC)c3C2=O)cc1OC(=O)[C@H](Cc1ccc(OCC(=O)NCCCOc2ccc(C(=O)c3ccc(OCc4cn(CCOCCOCCOCCNC(=O)CCCC[C@@H]5SC[C@@H]6NC(=O)N[C@@H]65)nn4)cc3)cc2)cc1)NC(=O)OC(C)(C)C (stereo not given in full),0.21 µM,0.44 µM,> 100 µM,> 100 µM,> 100 µM
